The test system of assay [1] is Mus musculus. The assay can be described thus: In vivo antitumor activity against lymphatic leukemia P388 cells resistant to mitomycin C (MMC) was measured as maximal increase in life span of the treated mice at optimal dose of 46 mg/kg. Type of assay: functional.
For assay [2], the system named is Mus musculus. The assay can be described thus: Effective dose that gave 50% inhibition of tumor growth was calculated towards sarcoma 180 cells which were inoculated subcutaneously to the axillary region of ddY mice. It is filed as functional. As to conditions: Mus musculus, 180, sc. The method in brief:
(§1)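 Sarcoma 180 cells implanted sc in the axillary region of ddY mice on day 0; compounds given iv on day 1. Tumor volume compared treated versus control (T/C). 50% growth-inhibitory dose calculated from the dose-response curve; optimal dose also recorded.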

In assay [3] the test system is HeLa. The assay can be described thus: In vitro anticellular activity tested against HeLa S3 cells. It is filed as functional, cell-based. As to conditions: Homo sapiens. The method, boiled down: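 HeLa S3 cells seeded on day 0, then exposed to drug for 1 h on day 1; anticellular activity determined by a previously described method.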
In assay [4] the test system is CCRF S-180. The assay can be described thus: Optimal dose towards sarcoma 180 cells, inoculated subcutaneously to the axillary region of ddY mice. It is filed as functional, Mus musculus. The method, boiled down:
as §1

Assay [5] concerns Mus musculus. Briefly: In vivo antitumor activity against lymphatic leukemia P388 cells resistant to mitomycin C (MMC) was measured as maximal increase in life span of the treated mice at optimal dose of 13 mg/kg. Type of assay: functional.
Assay [6] deals with Mus musculus. The assay can be described thus: In vivo antitumor activity against lymphatic leukemia P388 cells sensitive to mitomycin C (MMC) was measured as maximal increase in life span of the treated mice at optimal dose of 13 mg/kg. Type of assay: functional.
Assay [7] relates to Mus musculus. The assay can be described thus: In vivo antitumor activity against lymphatic leukemia P388 cells sensitive to mitomycin C (MMC) was measured as maximal increase in life span of the treated mice at optimal dose of 3.1 mg/kg. It is filed as functional.
Assay [8] relates to Mus musculus. Briefly: In vivo antitumor activity against lymphatic leukemia P388 cells resistant to mitomycin C (MMC) was measured as maximal increase in life span of the treated mice at optimal dose of 3.1 mg/kg. Type of assay: functional.
For assay [9], the system named is Mus musculus. The assay can be described thus: In vivo antitumor activity against lymphatic leukemia P388 cells resistant to mitomycin C (MMC) was measured as maximal increase in life span of the treated mice at optimal dose of 9.0 mg/kg. It is filed as functional.
The test system of assay [10] is Mus musculus. The assay can be described thus: In vivo antitumor activity against lymphatic leukemia P388 cells sensitive to mitomycin C (MMC) was measured as maximal increase in life span of the treated mice at optimal dose of 25 mg/kg. Type of assay: functional.
Assay [11] deals with Mus musculus. The assay can be described thus: In vivo antitumor activity against lymphatic leukemia P388 cells resistant to mitomycin C (MMC) was measured as maximal increase in life span of the treated mice at optimal dose of 25 mg/kg. Type of assay: functional.
Assay [12] deals with CCRF S-180. Briefly: Tumor volume of sarcoma 180 cells which were inoculated […] to the axillary region of ddY mice, after treatment. Type of assay: functional, Mus musculus.
Assay [13] has as its system Mus musculus. Briefly: In vivo antitumor activity against lymphatic leukemia P388 cells resistant to mitomycin C (MMC) was measured as maximal increase in life span of the treated mice at optimal dose of 50 mg/kg. Type of assay: functional.
In assay [14] the test system is Mus musculus. The assay can be described thus: The in vivo antitumor activity against lymphatic leukemia P388 cells resistant to mitomycin C (MMC) in mice was measured as maximal increase in life span of the treated mice at optimal dose of 3.1 mg/kg. It is filed as functional.
In assay [15] the test system is Mus musculus. The assay can be described thus: In vivo antitumor activity against lymphatic leukemia P388 cells resistant to mitomycin C (MMC) was measured as maximal increase in life span of the treated mice at optimal dose of 6.0 mg/kg. It is filed as functional.
Assay [16] concerns Mus musculus. Briefly: In vivo antitumor activity against lymphatic leukemia P388 cells sensitive to mitomycin C (MMC) was measured as maximal increase in life span of the treated mice at optimal dose of 0.78 mg/kg. Type of assay: functional.
In assay [17] the test system is Mus musculus. Briefly: In vivo antitumor activity against lymphatic leukemia P388 cells resistant to mitomycin C (MMC) was measured as maximal increase in life span of the treated mice at optimal dose of 1.6 mg/kg. Type of assay: functional.
The test system of assay [18] is HeLa. Briefly: In vitro anticellular activity against HeLa S3 cells; 0.59-1.1. Conditions: Homo sapiens. Type of assay: functional, cell-based.
Assay [19] deals with HeLa. The assay can be described thus: In vitro anticellular activity against HeLa S3 cells; 0.82-1.4. Type of assay: functional, cell-based. Conditions: Homo sapiens.
Assay [20] relates to Mus musculus. Briefly: In vivo antitumor activity against lymphatic leukemia P388 cells sensitive to mitomycin C (MMC) was measured as maximal increase in life span of the treated mice at optimal dose of 1.0-6.0 mg/kg; 38-84. It is filed as functional.
The test system of assay [21] is Mus musculus. Briefly: In vivo antitumor activity against lymphatic leukemia P388 cells resistant to mitomycin C (MMC) was measured as maximal increase in life span of the treated mice at optimal dose of 1.0-4.0 mg/kg. Type of assay: functional.
For assay [22], the system named is Mus musculus. Briefly: Optimal dose was calculated towards sarcoma 180 cells which were inoculated subcutaneously to the axillary region of ddY mice; 4.0-6.0. Type of assay: functional.
For assay [23], the system named is Mus musculus. Briefly: Tumor volume was calculated against sarcoma 180 cells which were inoculated subcutaneously to the axillary region of ddY mice; 0.28-0.46.
The subject of assay [24] is Mus musculus. Briefly: Effective dose that gave 50% inhibition of tumor growth was calculated towards sarcoma 180 cells which were inoculated subcutaneously to the axillary region of ddY mice; 1.9-3.7. It is filed as functional. As to conditions: Mus musculus, 180, sc.

Structures are written as SMILES. pIC50: −log10 of the molar value.

Regarding `CO[C@@]12[C@H](COC(N)=O)C3=C(C(=O)C(CSc4ccccc4O)=C(N)C3=O)N1C[C@@H]1N[C@@H]12`, the ILS (usually how much longer treated animals lived than controls) at 46 mg/kg in assay [1] is > 67%. In addition, the median effective dose (ED50) (commonly the dose at which the effect has come halfway, by size or by number of responders) in [2] was 22 mg/kg. Moreover, the negative-log IC50 (pIC50) (in general, the IC50 on a negative log10 scale, so that one unit is a factor of ten) in [3] is 5.66. Also, the OD in assay [4] worked out at 46 mg/kg.

For the compound `CO[C@@]12[C@H](COC(N)=O)C3=C(C(=O)C(CSC4OC(COC(C)=O)C(OC(C)=O)C(OC(C)=O)C4OC(C)=O)=C(N)C3=O)N1C[C@@H]1N[C@@H]12` (some centres not stated), the ED50 in [2] is 24 mg/kg. Moreover, the negative-log IC50 (pIC50) in assay [3] is 5.96. Further, the ILS at 13 mg/kg in assay [5] is > 143%; in assay [6], 58%. The OD in assay [4] was 25 mg/kg.

On to `CO[C@@]12[C@H](COC(N)=O)C3=C(C(=O)C(CSc4ncccc4O)=C(N)C3=O)N1C[C@@H]1N[C@@H]12`, for which the 50% effective dose (ED50) in assay [2] is 3.7 mg/kg. Moreover, the pIC50 in [3] was 6.72. In assay [4], this compound returned an OD of 6.3 mg/kg. Further, the increase in life span (ILS) at 3.1 mg/kg came out at 49% in [7] and 26% in assay [8].

With `CO[C@@]12[C@H](COC(N)=O)C3=C(C(=O)C(CSC4=NCCS4)=C(N)C3=O)N1C[C@@H]1N[C@@H]12`, the 50% effective dose (ED50) in [2] was 5.9 mg/kg. For the same compound, the pIC50 in assay [3] is 6.09. This compound also yielded an OD in assay [4] of 6.3 mg/kg. In addition, the increase in life span (ILS) at 3.1 mg/kg in [7] is 62%; in assay [8], 64%.

As to `CO[C@@]12[C@H](COC(N)=O)C3=C(C(=O)C(CSc4nncn4C)=C(N)C3=O)N1C[C@@H]1N[C@@H]12`, the ILS at 9 mg/kg in [9] is > 71%. The ED50 in assay [2] is 39 mg/kg. In addition, the negative-log IC50 (pIC50) in assay [3] is 5.60. The same compound yielded an OD in assay [4] of 46 mg/kg.

As to `CO[C@@]12[C@H](COC(N)=O)C3=C(C(=O)C(COC(C)C)=C(N)C3=O)N1C[C@@H]1N[C@@H]12`, in [2], the 50% effective dose (ED50) is 15 mg/kg. The compound also showed a negative-log IC50 (pIC50) in assay [3] of 5.60. Besides, the OD in [4] is 50 mg/kg. Also, the ILS at 25 mg/kg in assay [10] is 55%; in assay [11], > 97%.

`COC(=O)CCSCC1=C(N)C(=O)C2=C(C1=O)N1C[C@@H]3N[C@@H]3[C@]1(OC)[C@@H]2COC(N)=O`: in assay [3], the negative logarithm of the IC50 (pIC50) was 6.01. The OD in assay [4] stood at 3.1 mg/kg. For the same compound, the T/C in [12] is recorded as 0.63 min. The compound also returned an ILS at 3.1 mg/kg in [7] of 69%.

As to `CO[C@@]12[C@H](COC(N)=O)C3=C(C(=O)C(CSc4nc5ccccc5s4)=C(N)C3=O)N1C[C@@H]1N[C@@H]12`, in assay [2], the 50% effective dose (ED50) is 36 mg/kg. In addition, in assay [3], the pIC50 is 6.15. Also, the OD in assay [4] turned out to be 50 mg/kg. The compound further showed an ILS at 13 mg/kg in assay [6] of 40%. The compound also returned an ILS at 50 mg/kg in assay [13] of 57%.

Take `CO[C@@]12[C@H](COC(N)=O)C3=C(C(=O)C(CSc4cccs4)=C(N)C3=O)N1C[C@@H]1N[C@@H]12`: the increase in lifespan (ILS) at 46 mg/kg in assay [1] is > 56%. Moreover, the 50% effective dose (ED50) in assay [2] is 29 mg/kg. This compound also gave a negative logarithm of the IC50 (pIC50) in [3] of 5.31. In [4], this compound had an OD of 46 mg/kg.

As to `CO[C@@]12[C@H](COC(N)=O)C3=C(C(=O)C(CSc4nccs4)=C(N)C3=O)N1C[C@@H]1N[C@@H]12`, the median effective dose (ED50) in assay [2] was 8.9 mg/kg. Also, the negative logarithm of the IC50 (pIC50) in [3] is 5.85. In [4], the OD worked out at 13 mg/kg. Besides, the ILS at 3.1 mg/kg in [7] was determined as 49%; in assay [14], 26%.

As to `C=CCSCC1=C(N)C(=O)C2=C(C1=O)N1C[C@@H]3N[C@@H]3[C@]1(OC)[C@@H]2COC(N)=O`, the negative logarithm of the IC50 (pIC50) in assay [3] is 5.64. The OD in assay [4] was found to be 14 mg/kg. This compound also had a T/C in assay [12] of 0.77 min. In addition, the increase in lifespan (ILS) at 6 mg/kg in assay [15] stood at 33%.

For the compound `CO[C@@]12[C@H](COC(N)=O)C3=C(C(=O)C(CSc4ncccn4)=C(N)C3=O)N1C[C@@H]1N[C@@H]12`, the increase in lifespan (ILS) at 0.78 mg/kg in [16] turned out to be 58%. Also, the median effective dose (ED50) in [2] was 8.9 mg/kg. The pIC50 in assay [3] is 6.02. Also, in assay [17], the ILS at 1.6 mg/kg was > 92%. Further, in assay [4], the OD was found to be 13 mg/kg.

In the case of `CO[C@@]12[C@H](COC(N)=O)C3=C(C(=O)C(C)=C(N)C3=O)N1C[C@@H]1N[C@@H]12` [MITOMYCIN], the pIC50 in [18] is 5.96; in assay [19], 5.85. The ILS in [20] is recorded as 84%; in assay [21] it was 23%. Moreover, in assay [22], the OD was 6 mg/kg. In addition, in assay [23], the T/C was 0.46. Besides, in [24], the 50% effective dose (ED50) was 3.7 mg/kg.

The values are drawn from ChEMBL document CHEMBL1127752, “Synthesis and antitumor activity of novel mitomycin derivatives containing functional groups at the C-6-methyl position” (J Med Chem, 1994).
